Among the data in ChEMBL document CHEMBL1126933, “Syntheses and biological activities of potent potassium channel openers derived from (+/-)-2-oxo-1-pyridin-3-yl-cyclohexanecarbothioic acid methylamide: new potassium channel openers” (1993) are IC90 values, retold here.

For this assay, the species on record is Rattus norvegicus. Description: In vitro relaxation of de-endothelialized rat aortic strips toned with 20 mM KCl. In kind it is functional. Particulars: Aorta. In short, it runs like this: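 Rat aortic rings cut into transverse strips, endothelium removed by gentle rubbing. Strips held in Krebs bicarbonate buffer at 37 °C, gassed with 95% O2/5% CO2, isometric tension recorded. Equilibrated 90 min at 2 g resting tension, then contracted with 20 mmol KCl. At maximal contraction, relaxation measured by cumulative concentration-response, each next concentration added once the previous one reached maximal effect.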

The compound `CNC(=S)[C@@]1(c2cccnc2)CCCC[S+]1[O-]` (some centres undefined) showed a 90% effect concentration (IC90) of 400 nM.
For the compound `C/N=C(/S)[C@@]1(c2cccnc2)CCCC[C@@H]1CCO`, the 90% effect concentration (IC90) stood at 1700 nM.
The compound `C/N=C(/S)[C@@]1(c2cccnc2)CCCC[C@@H]1CCNC(=O)c1ccccc1` had a 90% effect concentration (IC90) of 300 nM.
On to `C/N=C(/S)C1(c2cccnc2)CCCCC1=O` (centres undefined), for which the concentration for an effect of 90% (IC90) worked out at 800 nM.
Compound `C/N=C(/S)[C@@]1(c2cccnc2)CCCC[C@@H]1CCNC(=O)c1ccc(F)cc1` registered a concentration for an effect of 90% (IC90) of 500 nM.
Compound `C/N=C(/S)C1(c2cccnc2)CCCC/C1=C\CSc1ccccc1` (centres undefined) came in with a concentration for an effect of 90% (IC90) of 3 nM.
In turn, `C/N=C(/S)[C@@]1(c2cccnc2)CCCC[C@@H]1CCNS(C)(=O)=O` came in with a concentration for an effect of 90% (IC90) of 170 nM.
The compound `C/N=C(/NCC[C@H]1CCCC[C@@]1(/C(S)=N\C)c1cccnc1)NS(=O)(=O)c1ccccc1` returned an IC90 of 300 nM.
On to `C/N=C(/S)[C@@]1(c2cccnc2)CCCC[C@@H]1C/C=N/OCc1ccccc1`, for which the 90% effect concentration (IC90) was determined as 30 nM.
On to `C/N=C(/S)[C@@]1(c2cccnc2)CCCC[C@@H]1CCOC(=O)c1ccc(F)cc1`, for which the 90% effect concentration (IC90) was 100 nM.
`C/N=C(/S)[C@@]1(c2cccnc2)CCCC[C@@H]1CCNS(=O)(=O)c1cccs1` returned an IC90 of 1 nM.
Consider `C/N=C(/S)[C@@]1(c2cccnc2)CCCC[C@@H]1CCNS(=O)(=O)c1ccc(Cl)cc1`, for which it took 30 nM to reach the 90% level (IC90).
Take `C/N=C(/S)[C@@]1(c2cccnc2)CCCC[C@@H]1CCNC(=O)Cc1ccccc1`: the IC90 is 300 nM.
`C/N=C(/S)[C@@]1(c2cccnc2)CCCC[C@@H]1CCNS(=O)(=O)c1ccc([N+](=O)[O-])cc1` had an IC90 of 300 nM.
The result for `CNC(=S)[C@@]1(c2cccnc2)CCCC[C@@H]1CCNS(=O)(=O)c1ccc(OC)cc1` reads 300 nM.
As for `C/N=C(/S)[C@@]1(c2cccnc2)CCCC[C@@H]1CCN1C(=O)COCC1=O`, the concentration for an effect of 90% (IC90) turned out to be 100 nM.
`C/N=C(/S)[C@@]1(c2cccnc2)CCCC[C@@H]1CCNS(=O)(=O)c1cccnc1` had an IC90 of 3 nM.
For `C/N=C(/S)C1(c2cccnc2)CCCC/C1=C\COc1ccc(O)cc1` (centres undefined), the IC90 is 300 nM.
The result for `C/N=C(/S)[C@@]1(c2cccnc2)CCCC[C@@H]1CCNS(=O)(=O)c1ccccc1` reads 0.3 nM.
The result for `C/N=C(/S)[C@@]1(c2cccnc2)CCCC[C@@H]1CCNS(=O)(=O)c1ccc(F)cc1` reads 7 nM; that for `C/N=C(/S)[C@@]1(c2cccnc2)CCCC[C@@H]1CC#N`, 300 nM.
`C/N=C(/NCC[C@H]1CCCC[C@@]1(/C(S)=N\C)c1cccnc1)NS(C)(=O)=O`: the 90% effect level (IC90) was put at 30 nM.
Regarding `C/N=C(/S)C1(c2cccnc2)CCCC/C1=C\C=O` (centres undefined), the IC90 was 8000 nM.
For `CNC(=S)[C@@]1(c2cccnc2)CCCC[C@@H]1CC(=O)OC`, the 90% effect level (IC90) was put at 300 nM.
Compound `C/N=C(/S)C1(c2cccnc2)CCCC/C1=C\C=N\OCC(O)CO` (centres undefined) returned an IC90 of 3000 nM.
Take `C/N=C(/S)[C@@]1(c2cccnc2)CCCC[C@@H]1CCNC(C)=O`: it took 130 nM to reach the 90% level (IC90).
The result for `C/N=C(/S)C1(c2cccnc2)CCCC/C1=C\C#N` (centres undefined) reads 10000 nM.
Regarding `C/N=C(/S)[C@@]1(c2cccnc2)CCCC[C@@H]1CCNc1ccccc1`, the concentration for an effect of 90% (IC90) came out at 3 nM.
On to `C/N=C(/S)[C@@]1(c2cccnc2)CCCC[C@@H]1CCN`, for which the IC90 was determined as 10000 nM.
In turn, `C/N=C(/S)[C@@]1(c2cccnc2)CCCC[C@@H]1CCNS(=O)(=O)c1ccc(F)c(F)c1` returned an IC90 of 10 nM.
As to `C/N=C(/S)[C@@]1(c2cccnc2)CCCC[C@@H]1CCNC(=O)C(C)C`, the concentration for an effect of 90% (IC90) amounted to 300 nM.
`C/N=C(/S)C1(c2cccnc2)CCCC/C1=C\COc1ccc([N+](=O)[O-])cc1` (centres undefined) displayed an IC90 of 100 nM.
`C/N=C(/S)C1(c2cccnc2)CCCC/C1=C\C=N\OCc1ccc(F)cc1` (centres undefined) came in with a concentration for an effect of 90% (IC90) of 100 nM.
The result for `C/N=C(/S)[C@@]1(c2cccnc2)CCCC[C@@H]1CCOC(=O)c1ccccc1` reads 30 nM; that for `C/N=C(/S)[C@@]1(c2cccnc2)CCCC[C@@H]1CCOC(C)=O`, 30 nM; that for `C/N=C(/S)[C@@]1(c2cccnc2)CCCC[C@@H]1C/C=C/c1ccc(F)cc1`, 10 nM.
The result for `C/N=C(/S)[C@@]1(c2cccnc2)CCCC[C@@H]1C/C=C/c1ccccc1` reads 100 nM; that for `C/N=C(/S)C1(c2cccnc2)CCCC/C1=C\COc1ccccc1` (centres undefined), 65 nM.
For `C/N=C(/S)C1(c2cccnc2)CCCC/C1=C\CO` (centres undefined), the IC90 came out at 10000 nM.

A word on the IC90: it is the concentration at which the effect reaches the 90% level. High values mean a need for much substance, low ones an effect from little substance.
